The values below come from ChEMBL document CHEMBL5214999, “Identification and Optimization of a Ligand-Efficient Benzoazepinone Bromodomain and Extra Terminal (BET) Family Acetyl-Lysine Mimetic into the Oral Candidate Quality Molecule I-BET432” (J Med Chem, 2022).

In brackets after ≈: the same amount, converted by molar mass.

The nature of data set [1]: Intrinsic clearance in human hepatocytes measured after 120 mins by LC-MS/MS analysis. It counts as ADME, cell-based, Hepatocyte. Particulars: 2 h.
Data set [2] is described as follows: Half-life in Wistar Han rat at 3.1 mg/kg, po or 1 mg/kg, iv measured upto 24 hrs by LC-MS/MS analysis. Type of data set: ADME, organism-based. The settings on record: in vivo. Summed up:
(§1)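 Male Wistar Han rats and beagle dogs were dosed iv as a 1 h infusion in DMSO with 10% (w/v) Kleptose HPB in saline (2%:98% or 5%:95% v/v). Oral doses were given in 1% (w/v) methylcellulose (400 cps) aqueous suspension. Oral values are means of n = 3 and iv values n = 1 unless otherwise noted.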

Data set [3] deals with T1, Bromodomain-containing protein 4 (Homo sapiens, UniProt O60885). The experiment in a line: Inhibition of BRD4 BD2 (unknown origin) measured by TR-FRET assay. Background: Time-resolved FRET reads energy transfer from a long-lived donor to a nearby acceptor.
A short description of data set [4]: Artificial membrane permeability of the compound. It counts as ADME. The settings on record: PAMPA; read-out: permeability.
Data set [5] is described as follows: Unbound clearance in Wistar Han rat blood at 3.1 mg/kg, po or 1 mg/kg, iv measured upto 24 hrs by LC-MS/MS analysis. It counts as ADME, organism-based. Particulars: in vivo. The procedure, abridged:
as §1

For the next data set, the target named is C-C motif chemokine 2 (Homo sapiens, UniProt P13500). Briefly: Inhibition of MCP-1 in LPS-stimulated human whole blood incubate for 24 hrs by immuno assay. Type of data set: tissue-based.
Data set [6] can be described thus: Intrinsic clearance in rat hepatocytes after 60 mins by LC-MS/MS analysis. It counts as ADME, cell-based, Hepatocyte. Particulars: 1 h.
Data set [7] deals with T1, Bromodomain-containing protein 4. The experiment in a line: Inhibition of BRD4 BD1 (unknown origin) measured by TR-FRET assay.
Data set [8] can be described thus: Volume of distribution at steady state in Wistar Han rat at 3.1 mg/kg, po or 1 mg/kg, iv measured upto 24 hrs by LC-MS/MS analysis. It counts as ADME, organism-based. The settings on record: in vivo, read-out: Vdss. The procedure, abridged:
as §1

A short description of data set [9]: Clearance in Wistar Han rat blood at 3.1 mg/kg, po or 1 mg/kg, iv measured upto 24 hrs by LC-MS/MS analysis. It counts as ADME, organism-based. The settings on record: whole blood. Summed up: as §1
Data set [10] in a line: Unbound volume of distribution at steady state in Wistar Han rat at 3.1 mg/kg, po or 1 mg/kg, iv measured upto 24 hrs by LC-MS/MS analysis. It counts as ADME, organism-based. The settings on record: in vivo. Summed up: as §1
A short description of data set [11]: Solubility of the compound at pH 6.5 in fast state simulated intestinal fluid incubated for 16 hrs by HPLC analysis. It counts as physicochemical. The settings on record: fasted state simulated intestinal fluid.
Data set [12] in a line: Oral bioavailability in Wistar Han rat at 3.1 mg/kg measured upto 24 hrs by LC-MS/MS analysis. It counts as ADME, organism-based. Particulars: in vivo. Summed up:
as §1

Data set [13] can be described thus: Intrinsic clearance in dog hepatocytes incubated upto 45 mins by LC-MS/MS analysis. Type of data set: ADME, cell-based, Canis lupus familiaris, Hepatocyte. Particulars: 0.75 h.
The nature of data set [14]: Lipophilicity, logD of compound at pH 7.4 by Chromatography. Type of data set: physicochemical. Particulars: buffer.
Data set [15] in a line: Unbound fraction in Wistar Han rat at 3.1 mg/kg, po or 1 mg/kg, iv measured upto 24 hrs by LC-MS/MS analysis. It counts as ADME, organism-based. The settings on record: in vivo.
Data set [16] in a line: Unbound clearance in Beagle dog blood at 1.5 mg/kg, po or 0.4 mg/kg, iv measured upto 24 hrs by LC-MS/MS analysis. Type of data set: ADME, organism-based, Canis lupus familiaris. Particulars: in vivo. Summed up: as §1
Data set [17] is described as follows: Unbound fraction in Beagle dog at 1.5 mg/kg, po or 0.4 mg/kg, iv measured upto 24 hrs by LC-MS/MS analysis. Particulars: in vivo. It counts as ADME, organism-based, Canis lupus familiaris.
A short description of data set [18]: Volume of distribution at steady state in Beagle dog at 1.5 mg/kg, po or 0.4 mg/kg, iv measured upto 24 hrs by LC-MS/MS analysis. It counts as ADME, organism-based, Canis lupus familiaris. The settings on record: in vivo, read-out: Vdss. Summed up:
as §1

Data set [19] in a line: Clearance in Beagle dog blood at 1.5 mg/kg, po or 0.4 mg/kg, iv measured upto 24 hrs by LC-MS/MS analysis. It counts as ADME, organism-based, Canis lupus familiaris. The settings on record: whole blood. The procedure, abridged: as §1
Data set [20] in a line: Oral bioavailability in Beagle dog at 1.5 mg/kg measured upto 24 hrs by LC-MS/MS analysis. Type of data set: ADME, organism-based, Canis lupus familiaris. The settings on record: in vivo. Summed up: as §1
Data set [21] in a line: Half-life in Beagle dog at 1.5 mg/kg, po or 0.4 mg/kg, iv measured upto 24 hrs by LC-MS/MS analysis. It counts as ADME, organism-based, Canis lupus familiaris. The settings on record: in vivo. The procedure, abridged:
as §1

The nature of data set [22]: Unbound volume of distribution at steady state in Beagle dog at 1.5 mg/kg, po or 0.4 mg/kg, iv measured upto 24 hrs by LC-MS/MS analysis. It counts as ADME, organism-based, Canis lupus familiaris. The settings on record: in vivo. The procedure, abridged:
as §1

Data set [23] in a line: Half-life in Wistar Han rat at 2.9 mg/kg, po or 2.1 mg/kg, iv measured upto 24 hrs by LC-MS/MS analysis. It counts as ADME, organism-based. Particulars: in vivo. Summed up:
as §1

The nature of data set [24]: Clearance in Wistar Han rat blood at 2.9 mg/kg, po or 2.1 mg/kg, iv measured upto 24 hrs by LC-MS/MS analysis. It counts as ADME, organism-based. Particulars: whole blood. The procedure, abridged:
as §1

A short description of data set [25]: Volume of distribution at steady state in Wistar Han rat at 2.9 mg/kg, po or 2.1 mg/kg, iv measured upto 24 hrs by LC-MS/MS analysis. The settings on record: in vivo, read-out: Vdss. Type of data set: ADME, organism-based. Summed up:
as §1

A short description of data set [26]: Oral bioavailability in Wistar Han rat at 2.9 mg/kg measured upto 24 hrs by LC-MS/MS analysis. It counts as ADME, organism-based. Particulars: in vivo. The procedure, abridged:
as §1

In data set [27] the target is Voltage-gated inwardly rectifying potassium channel KCNH2 (Homo sapiens, UniProt Q12809). The experiment in a line: Inhibition of hERG. Type of data set: toxicity.
The target in another data set is Cytochrome P450 3A4 (Homo sapiens, UniProt P08684). Briefly: Inhibition of CYP3A4 (unknown origin). It counts as ADME.
Data set [28] in a line: Solubility of the compound in saline by CLND method. It counts as physicochemical.

Sequence of C-C motif chemokine 2 (P13500 whole entry): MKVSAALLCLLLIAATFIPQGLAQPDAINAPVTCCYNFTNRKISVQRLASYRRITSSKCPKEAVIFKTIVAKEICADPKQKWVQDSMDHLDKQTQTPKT
Sequence of Voltage-gated inwardly rectifying potassium channel KCNH2 (Q12809 whole entry): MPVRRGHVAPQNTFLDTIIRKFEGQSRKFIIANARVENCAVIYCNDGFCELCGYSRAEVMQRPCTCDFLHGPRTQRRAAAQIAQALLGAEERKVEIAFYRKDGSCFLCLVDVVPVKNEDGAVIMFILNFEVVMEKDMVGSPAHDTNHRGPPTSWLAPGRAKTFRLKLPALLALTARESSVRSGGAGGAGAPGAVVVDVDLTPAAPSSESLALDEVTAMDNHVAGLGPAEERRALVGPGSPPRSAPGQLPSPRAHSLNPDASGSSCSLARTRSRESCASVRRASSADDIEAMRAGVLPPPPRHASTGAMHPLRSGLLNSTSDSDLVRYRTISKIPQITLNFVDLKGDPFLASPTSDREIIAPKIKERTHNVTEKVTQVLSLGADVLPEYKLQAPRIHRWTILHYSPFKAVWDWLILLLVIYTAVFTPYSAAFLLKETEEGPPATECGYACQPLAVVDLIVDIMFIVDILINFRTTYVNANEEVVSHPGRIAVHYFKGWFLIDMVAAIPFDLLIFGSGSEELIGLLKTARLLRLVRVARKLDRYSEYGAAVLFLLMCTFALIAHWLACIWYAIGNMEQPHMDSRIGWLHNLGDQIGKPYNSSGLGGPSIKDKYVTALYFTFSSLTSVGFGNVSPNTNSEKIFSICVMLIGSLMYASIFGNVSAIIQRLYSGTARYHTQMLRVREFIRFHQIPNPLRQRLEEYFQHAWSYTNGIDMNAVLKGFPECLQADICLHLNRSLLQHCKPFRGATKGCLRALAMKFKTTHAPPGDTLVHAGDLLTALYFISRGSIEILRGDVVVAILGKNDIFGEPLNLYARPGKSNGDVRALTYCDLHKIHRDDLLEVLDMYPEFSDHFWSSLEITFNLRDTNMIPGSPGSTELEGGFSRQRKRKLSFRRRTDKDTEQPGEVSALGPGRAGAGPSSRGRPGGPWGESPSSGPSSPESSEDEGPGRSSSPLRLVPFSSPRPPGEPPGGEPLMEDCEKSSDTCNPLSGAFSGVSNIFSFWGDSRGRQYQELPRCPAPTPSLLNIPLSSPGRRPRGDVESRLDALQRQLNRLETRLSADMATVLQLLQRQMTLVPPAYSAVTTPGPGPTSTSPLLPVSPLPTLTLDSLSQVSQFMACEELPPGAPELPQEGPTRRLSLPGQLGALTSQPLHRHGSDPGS
Sequence of Cytochrome P450 3A4 (P08684 whole entry): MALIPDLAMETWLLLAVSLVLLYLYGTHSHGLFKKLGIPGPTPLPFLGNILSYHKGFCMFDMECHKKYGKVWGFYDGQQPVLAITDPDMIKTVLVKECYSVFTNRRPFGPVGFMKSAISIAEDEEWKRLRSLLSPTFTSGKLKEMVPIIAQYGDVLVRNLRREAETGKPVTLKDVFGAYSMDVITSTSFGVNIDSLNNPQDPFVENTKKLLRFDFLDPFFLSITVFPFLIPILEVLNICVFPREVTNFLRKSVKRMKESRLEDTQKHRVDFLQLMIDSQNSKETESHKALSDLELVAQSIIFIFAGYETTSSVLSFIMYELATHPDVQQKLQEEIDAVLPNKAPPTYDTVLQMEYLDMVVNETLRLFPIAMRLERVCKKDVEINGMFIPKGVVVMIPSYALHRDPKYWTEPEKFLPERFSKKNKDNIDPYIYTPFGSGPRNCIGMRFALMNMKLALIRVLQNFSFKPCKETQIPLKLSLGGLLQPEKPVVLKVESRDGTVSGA

The half-life is the time in which the quantity being followed falls by half. Usually IC50 stands for the concentration that inhibits the measured activity by half. Read a high IC50 as weaker potency. As usually defined, the solubility is the concentration that dissolves in the medium under given conditions. As a reminder, the bioavailability is dose-corrected exposure relative to a reference, in per cent. A higher bioavailability goes with good availability. In general, chromatographic logD refers to a lipophilicity value derived from retention on a column. Higher therefore signals higher lipophilicity. For the compound `C[C@H]1C(=O)N(C)C=C(c2cn[nH]c2)c2cc([C@H](O)CO)ccc21`, the CLH was 0.52 mL/min/g in data set [1], below 0.8 mL/min/g in data set [6] and below 0.65 mL/min/g in data set [13]. In data set [2], the half-life is 24.6 min. Moreover, the IC50 was 25.1 nM in data set [3], 39.8 nM on C-C motif chemokine 2 and 15.8 nM in [7]. Moreover, in [4], the Papp stood at 0.8 ×10⁻⁶ cm/s. Also, the CL free in data set [5] amounted to 75 mL/min/kg. Moreover, in data set [8], the Vd amounted to 1 L/kg. Moreover, in [9], the clearance was 43 mL/min/kg. For the same compound, the Vduss in data set [10] was 1.8 L/kg. The solubility at 16 h in data set [11] was above 1000 µg/mL. In data set [12], the bioavailability stood at 19%. In [14], this compound displayed a chromatographic logD of 0.8.

As to `C[C@H]1C(=O)N(C)C=C(c2cnn(C)c2)c2cc([C@H](O)CO)ccc21`, the CLH in data set [1] is below 0.45 mL/min/g; in data set [6] it was below 0.8 mL/min/g; in data set [13] it was 1.12 mL/min/g. For the same compound, the Fu worked out at 0.61 in data set [15] and 0.52 in [17]. For the same compound, the half-life in [2] is 58.2 min; in data set [21], 30 min. Also, the IC50 is 31.6 nM in data set [3], 39.8 nM against C-C motif chemokine 2 and 31.6 nM in [7]. Also, the Papp in data set [4] came out at 3.1 ×10⁻⁶ cm/s. Further, the CL free in data set [5] turned out to be 31 mL/min/kg; in data set [16], 87 mL/min/kg. Moreover, the Vd in data set [8] turned out to be 1.1 L/kg; in [18], 1.7 L/kg. Further, the clearance in [9] is 19 mL/min/kg; in data set [19], 45 mL/min/kg. The Vduss stood at 1.8 L/kg in [10] and 3.3 L/kg in data set [22]. The compound further displayed a solubility at 16 h in [11] above 1000 µg/mL. Also, the bioavailability in data set [12] came to 66%; in data set [20] it was 39%. In addition, the chromatographic logD in data set [14] came to 1.3.

Regarding `C[C@H]1C(=O)N(C)C=C(c2cn[nH]c2)c2cc([C@@H](O)CO)ccc21`, the figures for the CLH in data set [1] and in data set [6] were below 0.45 mL/min/g and below 0.8 mL/min/g, respectively. This compound also had a half-life in data set [23] of 45.6 min. Moreover, the clearance in [24] stood at 37 mL/min/kg. The IC50 is 39.8 nM in data set [3], 31.6 nM at C-C motif chemokine 2 and 25.1 nM in data set [7]. In data set [4], the Papp came to 0.7 ×10⁻⁶ cm/s. The Vd in data set [25] was 1.5 L/kg. In [11], this compound had a solubility at 16 h of 417 µg/mL (≈ 1330 µM). Further, in data set [26], the bioavailability was found to be 13%. For the same compound, in data set [14], the chromatographic logD came out at 0.9.

For orientation: solubility (kinetic) means solubility judged after dilution from a stock solution rather than from solid. Take `COc1cc2c(cc1OC)[C@@H](C)C(=O)N(C)C=C2`: the values for the CLH in [1], in data set [6] and in data set [13] were below 0.45 mL/min/g, 6.35 mL/min/g and 2.64 mL/min/g, respectively. Further, the IC50 was above 50100 nM in [27], 631 nM in data set [3], 158 nM in data set [7] and above 39800 nM against Cytochrome P450 3A4. Also, the Papp in data set [4] was determined as 89 ×10⁻⁶ cm/s. The compound also returned a solubility at 16 h in data set [11] above 1000 µg/mL. For the same compound, the solubility (kinetic) in data set [28] is at least 139 µg/mL. In [14], the chromatographic logD came to 3.4.

Consider `C[C@H]1C(=O)N(C)C=Cc2cc(CN3CCOCC3)ccc21`, for which the CLH in data set [1] was below 0.45 mL/min/g; in data set [6], 23.76 mL/min/g; in [13], 3.37 mL/min/g. In addition, the results for the IC50 (in data set [3]; against C-C motif chemokine 2; in data set [7]) were 631 nM, 398 nM and 158 nM, respectively. For the same compound, in [4], the Papp is 77.5 ×10⁻⁶ cm/s. For the same compound, the kinetic solubility in data set [28] was at least 142 µg/mL. Also, in [14], the chromatographic logD amounted to 3.3.
